# How the values were obtained:
# [1] = tested on: MCL-1-rescued p185+Arf−/−/Mcl-1-deleted B-ALL cells; assay: Cell viability; assay type: cell-based, murine
# How it was run: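 B-ALL cells come from Mcl-1f/f Arf−/− mouse marrow transformed with BCR-ABL(p185)-IRES-luciferase. They were stably transduced with MSCV-Puro-Mcl-1, and endogenous Mcl-1 was then deleted with MSCV-Cre-IRES-GFP; cells are kept in RPMI 1640/10% FBS. Cells (4×10^4/well) get serial dilutions of test compound or 0.4% DMSO in DMEM at 37 °C, with CellTiter-Glo luminescence read at 24 h. Data are normalized to vehicle; runs are at least duplicate and repeated twice with independent cultures.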
# [2] = target: T1, MCL-1ΔNΔC (Homo sapiens, UniProt Q07820); assay: Competitive FP assay against the FITC-MCL-1 SAHBA/MCL-1ΔNΔC interaction; assay type: binding
# T1 sequence (Q07820 172-327, stated change not applied): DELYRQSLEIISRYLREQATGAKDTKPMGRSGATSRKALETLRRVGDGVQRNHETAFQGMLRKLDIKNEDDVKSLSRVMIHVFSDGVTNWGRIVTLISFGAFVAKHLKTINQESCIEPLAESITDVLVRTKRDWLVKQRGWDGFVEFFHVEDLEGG
# [3] = target: T1, MCL-1ΔNΔC; assay: Competitive FP assay against the FITC-BID BH3/MCL-1ΔNΔC interaction; assay type: binding
# [4] = tested on: BCL-XL-rescued p185+Arf−/−/Mcl-1-deleted B-ALL cells; assay: Cell viability; assay type: cell-based, murine
# [5] = tested on: wild-type MEFs; assay: Caspase 3/7 activation, wild-type MEFs; assay type: cell-based, mouse; conditions: 8 h
# How it was run: (§1)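 Wild-type or Bax−/−Bak−/− mouse embryonic fibroblasts are kept in high-glucose DMEM with 10% FBS, penicillin/streptomycin, 2 mM L-glutamine, 50 mM HEPES, non-essential amino acids and 50 µM β-mercaptoethanol. Cells are seeded at 5×10^3/well for 24 h, then given serial dilutions of test compound or vehicle (0.4% DMSO). Caspase-Glo 3/7 reagent is added at 8 h and luminescence is read.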
# [6] = tested on: Bax−/−Bak−/− MEFs; assay: Caspase 3/7 activation, Bax−/−Bak−/− MEFs; assay type: cell-based, mouse; conditions: 8 h
# How it was run: as §1
# [7] = tested on: wild-type MEFs; assay: Cell viability, wild-type MEFs; assay type: cell-based, mouse; conditions: same dose range as leukemia cells, 24 h
# How it was run: (§2)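 MEFs (wild-type or Bax−/−Bak−/−) are maintained in supplemented high-glucose DMEM (10% FBS, antibiotics, L-glutamine, HEPES, β-mercaptoethanol). They are plated at 5×10^3 cells/well and allowed 24 h before exposure to serially diluted test compound, with 0.4% DMSO as vehicle. Viability is read as CellTiter-Glo luminescence after 24 h of treatment.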
# [8] = target: T1, MCL-1ΔNΔC; assay: BAX-mediated liposomal release assay, suppression by MCL-1ΔNΔC; assay type: biochemical; conditions: 20 nM tBID, 250 nM BAX
# [9] = tested on: Bax−/−Bak−/− MEFs; assay: Cell viability, Bax−/−Bak−/− MEFs; assay type: cell-based, mouse; conditions: same dose range as leukemia cells, 24 h
# How it was run: as §2
# [10] = tested on: BCL-XL-rescued p185+Arf−/−/Mcl-1-deleted B-ALL cells; assay: Caspase 3/7 activation; assay type: cell-based, murine; conditions: 8 h post-treatment
# [11] = target: BCL-XLΔC (Homo sapiens, UniProt Q07817); assay: Competitive FP assay against the FITC-BID BH3/BCL-XLΔC interaction; assay type: binding
# Chain of BCL-XLΔC (Q07817 1-212 limits assumed, stated change not applied): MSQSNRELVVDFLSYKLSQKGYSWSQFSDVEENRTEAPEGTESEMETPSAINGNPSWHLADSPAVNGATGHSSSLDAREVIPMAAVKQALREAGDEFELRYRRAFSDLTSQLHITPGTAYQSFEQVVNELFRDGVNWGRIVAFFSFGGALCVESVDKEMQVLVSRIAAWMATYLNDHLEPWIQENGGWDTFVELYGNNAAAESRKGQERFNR
# [12] = tested on: MCL-1-rescued p185+Arf−/−/Mcl-1-deleted B-ALL cells; assay: Caspase 3/7 activation; assay type: cell-based, murine; conditions: 8 h post-treatment
# How it was run: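 Mcl-1-floxed Arf−/− mouse marrow was transformed with p185-IRES-luciferase, stably rescued with MSCV-Puro-Mcl-1, and endogenous Mcl-1 was deleted via MSCV-Cre-IRES-GFP. Cells were kept in supplemented RPMI 1640 and seeded at 4×10^4/well. Serial dilutions of test compound or vehicle (0.4% DMSO) were added in DMEM at 37°C. Caspase-Glo 3/7 luminescence was read at 8 h. Values were normalized to vehicle (mean ± SEM, ≥duplicate, two independent cultures).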
# [13] = target: MCL-1/BAK complex (Mus musculus, UniProt P97287); assay: Co-immunoprecipitation of MCL-1/BAK complex in MCL-1-reconstituted B-ALL cells; assay type: cell-based, murine; conditions: 6 h incubation
# Chain of MCL-1/BAK complex (P97287 whole entry, one chain of several): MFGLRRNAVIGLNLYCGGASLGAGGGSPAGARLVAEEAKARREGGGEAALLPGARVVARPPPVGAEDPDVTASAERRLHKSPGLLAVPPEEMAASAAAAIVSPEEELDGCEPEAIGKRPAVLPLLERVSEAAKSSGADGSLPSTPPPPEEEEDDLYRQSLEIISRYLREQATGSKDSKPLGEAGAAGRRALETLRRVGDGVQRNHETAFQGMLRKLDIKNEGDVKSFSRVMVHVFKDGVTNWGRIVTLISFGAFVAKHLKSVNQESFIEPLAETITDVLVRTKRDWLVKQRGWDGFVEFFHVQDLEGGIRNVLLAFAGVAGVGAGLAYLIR
# How it was run: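 MCL-1-reconstituted Mcl-1-deleted B-ALL cells (5×10^6) were given vehicle or test compound for 6 h. Lysate was precleared on protein A/G, then taken with anti-MCL-1 overnight at 4°C plus A/G beads for 1 h. After three washes and elution at 90°C, SDS-PAGE/Western probed MCL-1 and BAK.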
SMILES,Effect on viability of MCL-1-dependent cells (in words) ([1]; CellTiter-Glo at 24 h),Competition with FITC-MCL-1 SAHBA for MCL-1ΔNΔC binding (in words) [2],Competition with FITC-BID BH3 for MCL-1ΔNΔC binding (in words) [3],"IC50 ([4]; Mus musculus, 24 h, read-out: IC50, cell viability of BCL-XL-dependent cells)",Caspase 3/7 activation in wild-type MEFs [5],Caspase 3/7 activation in Bax−/−Bak−/− MEFs [6],Effect on viability of wild-type MEFs [7],Blockade of MCL-1ΔNΔC suppression of tBID-induced BAX activation (liposomal release) [8],Effect on viability of Bax−/−Bak−/− MEFs [9],Caspase 3/7 activation in BCL-XL-dependent cells [10],"IC50 ([1]; Mus musculus, 24 h, read-out: IC50, cell viability of MCL-1-dependent cells)",IC50 [3],"Fold difference of IC50 for MCL-1ΔNΔC versus IC50 of ABT-737 for BCL-XLΔC ([3]; competition with FITC-BID BH3, MIM1 less potent)",IC50 [11],Effect on viability of BCL-XL-dependent cells (in words) ([4]; CellTiter-Glo at 24 h),Caspase 3/7 activation in MCL-1-dependent cells [12],Dissociation of the inhibitory MCL-1/BAK complex (co-immunoprecipitation) [13]
"CN(C)CC[C@H](CSc1ccccc1)Nc1ccc(S(=O)(=O)NC(=O)c2ccc(N3CCN(Cc4ccccc4-c4ccc(Cl)cc4)CC3)cc2)cc1[N+](=O)[O-] [ABT-737, reference compound]",no effect on the MCL-1-dependent cells,had no effect,showed no activity toward MCL-1ΔNΔC,1.6 µM,no observed caspase 3/7 activation,no observed caspase 3/7 activation,no significant effect,had no effect on MCL-1ΔNΔC activity,no significant effect,dose-responsive caspase 3/7 activation,,,,,,,
"Cc1cs/c(=N\C2CCCCC2)n1/N=C/c1ccc(O)c(O)c1O [MIM1, 4-((E)-(((Z)-2-(cyclohexylimino)-4-methylthiazol-3(2H)-yl)imino)methyl)benzene-1,2,3-triol]",,,,,no observed caspase 3/7 activation,no observed caspase 3/7 activation,no significant effect,preventing BAX suppression by MCL-1ΔNΔC,no significant effect,,4.2 µM,4.8 µM,7.5 fold,> 50 µM,little to no effect on the BCL-XL-dependent cells,dose-dependent induction of caspase 3/7 activity,dose-dependent dissociation of the inhibitory MCL-1/BAK complex

# Reference: publication PMC3582387 (Chemistry & biology, 2012)
